Results from article PMC2948526 (Antiviral chemistry & chemotherapy, 2010).

Assays:
[1] = system: Ad4; experiment: Ad4 yield reduction assay; assay type: cell-based, human adenovirus type-4; details: A549 cells, 10 μM olomoucine II, 100 μM cidofovir or both
Procedure, shortened: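 Confluent A549 monolayers were infected with 2,000 PFU/well Ad4 (multistep growth curve, MOI 0.01) for 1 h at 37°C with rocking. They were rinsed, then kept in medium with 10 μM test compound, 100 μM cidofovir, or both. Cells and media were harvested separately at 6–96 h, and released and total virus were titrated on A549 cells. The 0 h point is the inoculum.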

[2] = WST-1 cytotoxicity assay, HFFF cells; assay type: cell-based, human; details: human, HFFF cells (human fetal foreskin fibroblasts), confluent
[3] = system: HFFF cells; experiment: WST-1 cytotoxicity assay, HFFF cells; assay type: cell-based, human; details: 2.4–5.3 μM olomoucine II, WST-1, fibroblasts
[4] = system: human fetal foreskin fibroblast cells; experiment: Apoptosis as caspase-3/7 activity; assay type: cell-based; details: 15–50 μM olomoucine II; 24, 48, 72 h
Procedure, shortened: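 Confluent HFFF cells (DMEM, 10% heat-inactivated FBS) were exposed for 24, 48 or 72 h to test compound dilutions, to mock treatment, or to serum deprivation. Caspase-3/7 activity was read by Caspase-Glo 3/7 luminescence, following the kit protocol. Values are blank-subtracted relative luminescence units ± SD.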

[5] = WST-1 cytotoxicity assay, A549 cells; assay type: cell-based; details: human, A549 cells (human lung carcinoma epithelial cells)
Procedure, shortened: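 A549 cells were grown in DMEM with 10% heat-inactivated FBS and antibiotics, then exposed to test compound. Viability was measured with a WST-1 kit, following the kit protocol, as absorbance at 450 nm.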

[6] = system: CDK9; details: cited from earlier work

Compound: Nc1ccn(C[C@@H](CO)OCP(=O)(O)O)c(=O)n1 [Cidofovir, (S)-1-[3-hydroxy-2-(phosphonylmethoxy)propyl]-cytosine, reference compound]
- Reduction of total virus yield ([1]; 24 h post-infection): 2 log (log10 PFU)
- Reduction of total virus yield ([1]; 48 h post-infection): 2 log
- Reduction of total virus yield ([1]; 96 h post-infection): 3 log

Compound: CC[C@H](CO)Nc1nc(NCc2ccccc2O)c2ncn(C(C)C)c2n1 [Olomoucine II, 6-(2-hydroxybenzylamino)-2-{[(1R)-(hydroxymethyl)propyl]amino}-9-isopropylpurine]
- CC50 at 24 h [2]: > 100 µM
- CC50 at 48 h [2]: 73 ± 4 µM
- CC50 at 72 h [2]: 16 ± 2 µM
- CC50 at 96 h [2]: 17 ± 2 µM
- CC50 at 168 h [2]: 16 ± 3 µM
- Cytotoxicity at antiviral IC50 levels [3]: no significant cytotoxicity was detected
- Caspase-3/7 activity [4]: caspase activation
- CC50 at 48 h [5]: > 100 µM
- CC50 at 96 h [5]: > 100 µM
- CC50 at 120 h [5]: > 100 µM
- Higher inhibitory activity for CDK9 compared with roscovitine [6]: 10 fold
- Reduction of total virus yield ([1]; 24 h post-infection): 5 log (log10 PFU)
- Reduction of total virus yield ([1]; 48 h post-infection): 1 log
- Reduction of total virus yield ([1]; 96 h post-infection): no overall effect on virus yield

Compound: CC[C@H](CO)Nc1nc(NCc2ccccc2)c2ncn(C(C)C)c2n1 [Roscovitine, 2-(R)-(1-ethyl-2-hydroxyethylamino)-6-benzylamino-9-isopropylpurine, reference compound]
- CC50 at 24 h [2]: > 100 µM
- CC50 at 48 h [2]: 84 ± 5 µM
- CC50 at 72 h [2]: 21 ± 2 µM
- CC50 at 168 h [2]: 30 ± 4 µM
- CC50 at 48 h [5]: > 100 µM
- CC50 at 96 h [5]: > 100 µM
- CC50 at 120 h [5]: > 100 µM
